In the library only some 1.2% were active in any assay of this set; here they are far more common.
PMI act = increases human mannose-6-phosphate isomerase activity; P34949; purified human PMI, coupled resazurin fluorescence, 20 min; stronger effect = higher value; 1 = vehicle control, 0 substrate-free wells; activation factor at 20 µM; 190,000 compounds, 0.005% hits; AID 1214;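 active = activation factor of 2 or more at 20 µM, relative to plate controls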
Diaphorase act = diaphorase activation or chemical reduction counter-screen; Diaphorase/resazurin coupled assay, resorufin fluorescence, 16 min; stronger effect = higher value; 1 = vehicle wells, 0 = NADH-free wells; activation factor at 20 µM; 190,000 compounds, 0.005% hits; AID 1229;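 active = diaphorase activity raised at least twofold by the compound at 20 µM; inactive = activation factor below 2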
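Material: Clostridium kluyveri diaphorase, purified enzyme; Quantity: enzyme 0.07 U/mL final; Medium: HEPES pH 7.4 buffer with MgCl2 and Tween 20; Dosing: single compound dose of 20 µM, 1% DMSO final; Schedule: 16 min reaction at room temperature; Measured by: red resorufin fluorescence at 544/590 nm excitation/emission.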
PMI act hi M6P = increases human PMI activity with near-saturating mannose 6-phosphate; P34949; coupled PMI enzyme assay, resazurin fluorescence, 20 min; stronger effect = higher value; 1 = untreated enzyme, 0 = substrate-free blank; activation factor at 20 µM; 190,000 compounds, 0.34% hits; AID 1216;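 active = activation factor of 2 or more at 20 µM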
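Material: human phosphomannose isomerase with PGI, G6PDH, diaphorase coupling enzymes. Quantity: 15 ng/mL PMI. Medium: HEPES pH 7.4 buffer with MgCl2 and Tween-20. Reagent: Near-saturating mannose-6-phosphate, 1.0 mM. Compound: 20 µM single dose. Times: enzyme reaction with compound 20 min at room temperature. Detection: resorufin fluorescence at Ex 544/Em 590 nm.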
HMGR II inh = blocks class II HMG-CoA reductase of Enterococcus faecalis | purified E. faecalis HMGR, NADPH absorbance 340 nm kinetic | inhibition, % at 10 µM | 190,000 compounds, 0.41% hits | AID 1066;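 active = inhibition above a set limit, the median over all tested compounds plus 3 SD, cut at about 9.5% in these data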;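 note: enzyme runs in reverse so mevalonate oxidation gives rising NADPH absorbance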
Redox H2O2 prof = compounds producing H2O2 with reducing agent – biochemical, NIH compound library profiling, artefact control for MLSCN library redox annotation, primary screen; DTT-dependent redox cycling H2O2, phenol red/HRP absorbance; 100% = 100 µM peroxide control, 0% = buffer; activation, % at 10 µM; 200,000 compounds, 0.03% hits;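 active = activation of at least 50% relative to the plate's high and low controls in the primary single-dose screen; inactive = activation below 50%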;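 note: compound incubated with DTT at 0.8 mM final as the reducing agent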
NCF1 inh = inhibitors of human p47phox binding; inhibition, % at 24.7 µM; P14598; 220,000 compounds, 0.53% hits; p47phox/p22phox peptide binding, fluorescence polarization, 2 h; AID 1274;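 active = inhibition above about 30%, limit read from the data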
Target sequence (P14598 whole entry, looked up): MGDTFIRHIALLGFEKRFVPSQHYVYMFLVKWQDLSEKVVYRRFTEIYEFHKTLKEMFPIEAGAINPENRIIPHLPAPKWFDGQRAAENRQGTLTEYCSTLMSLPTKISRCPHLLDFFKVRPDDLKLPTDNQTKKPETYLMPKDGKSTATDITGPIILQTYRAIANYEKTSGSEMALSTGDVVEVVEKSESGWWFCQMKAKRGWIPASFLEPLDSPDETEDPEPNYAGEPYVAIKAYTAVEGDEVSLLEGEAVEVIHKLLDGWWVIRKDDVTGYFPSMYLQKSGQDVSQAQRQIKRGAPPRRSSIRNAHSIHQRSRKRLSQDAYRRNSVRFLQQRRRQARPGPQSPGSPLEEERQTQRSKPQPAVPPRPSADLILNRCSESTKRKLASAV
DTT redox conf = generates H2O2 by DTT-dependent redox cycling, confirmed in dose response; shares compounds with Redox H2O2 prof; phenol red-HRP absorbance; EC50, µM; 60 compounds, 40% hits; AID 1234;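 active = EC50 under a set limit for hydrogen peroxide production with the reducing agent DTT present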
Numbers stand for hits; n = inactive; x = no result shown.

SMILES	PMI act	Diaphorase act	PMI act hi M6P	HMGR II inh	Redox H2O2 prof	NCF1 inh	others
CCN1CCN(C(=O)Cc2ccccc2OC)CC1	n	n	n	14	n	n
Cc1nn(Cc2ccc(Cl)cc2Cl)c(Cl)c1C(=O)Nc1ccc(OC(F)F)cc1	n	n	n	n	n	n
CCOC(=O)c1cc(CC)sc1/N=C/C1C(=O)NC(=S)NC1=O	n	n	2.3	n	n	n
O=C1NC(=O)C(=Cc2ccc(N3CCOCC3)o2)C(=O)N1	n	n	n	n	n	58
CCOC(=O)C(NC(=O)C(Cc1ccc(N(CCCl)CCCl)cc1)NC(C)=O)C(C)C (stereo not drawn)	n	n	n	n	n	n
O=[N+]([O-])/C(Cl)=C1\NCCN1Cc1ccc(Cl)nc1	n	n	n	14	n	n
CC1CCN(CC(=O)c2ccc3c(c2)OCCO3)CC1	n	n	n	n	n	n
O=C1NC(=O)N(Cc2ccc(F)cc2)C(=O)/C1=C\c1ccc(N2CCCC2)cc1	x	x	x	x	x	193
CP(=O)(Nc1ccc(Cl)cc1)c1nc2c(s1)CCCC2 (stereo not drawn)	x	x	x	x	x	n
Cc1cccnc1NC1=NCC(C)S1 (stereo not drawn)	n	n	n	n	71	n	DTT redox conf=n
O=C1N(c2nncs2)CCN1[N+](=O)[O-]	x	x	x	x	x	n
CC1CCN(CC(=O)c2ccccc2Cl)CC1	n	n	2	n	n	n
C#CCN1CCN(c2cccc(C(F)(F)F)c2)CC1	n	n	n	n	n	n
O=[N+]([O-])/C=C1/NCCN1Cc1ccc(Cl)nc1	n	n	n	n	n	n
O=C1NC(=O)[C@]2(Cc3ccccc3N3CCN(c4ccccc4)CC32)C(=O)N1c1ccccc1 (stereo partly drawn)	n	n	2.1	n	n	n
O=C1NC(=O)C2(Cc3ccccc3N3CCCC32)C(=O)N1c1ccc(Cl)cc1 (stereo not drawn)	n	n	n	n	n	n
Cn1c(O)c(C=NCCN2CCN(C(=O)Nc3ccccc3)CC2)c(=O)n(C)c1=O	x	x	x	x	x	n
OC(c1ccc(F)cc1)(c1ccc(F)cc1)[C@@H]1CCCN1	n	n	n	n	n	43
Cc1c2cnn(CC(=O)N3CCC4(CC3)OCCO4)c(=O)c2c(C)n1Cc1ccccc1F	n	n	n	12	n	n
O=C(c1ccc(Cl)cc1)C1CCCN(Cc2ccc3nonc3c2)C1 (stereo not drawn)	n	n	n	n	n	48
Cn1cccc1CNCCc1ccccc1F	n	n	n	n	n	n
O=C1NS(=O)c2cc([N+](=O)[O-])cc([N+](=O)[O-])c21 (stereo not drawn)	n	n	2	n	n	n
CN1C(=O)NC(=O)[C@]2(Cc3ccccc3N3CCN(c4ccccc4)CC32)C1=O (stereo partly drawn)	n	n	2.1	n	n	n
COc1ccc(/C=C2/C(=O)NC(=S)N(C3CC3)C2=O)cc1CN1C(=O)c2ccccc2C1=O	n	n	2	n	n	n
CCOC(=O)c1cc(CC)sc1/N=C/c1c(O)[nH]c(=S)[nH]c1=O	n	n	n	n	n	n
Cc1ccc(/C=C2\C(=O)NC(=S)N(c3ccc(F)cc3)C2=O)s1	n	n	2.1	n	n	n
CC(=O)OC1N=C(c2ccccc2)c2cc(Br)ccc2N(C)C1=O (stereo not drawn)	n	n	n	n	n	32
CC(=O)NC(Cc1ccc(N(CCCl)CCCl)cc1)C(=O)NC(CC(C)C)C(=O)O (stereo not drawn)	n	n	2	n	n	n
O=C1NC(=O)[C@]2(Cc3ccccc3N3CCN(c4ccccc4)CC32)C(=O)N1Cc1ccccc1 (stereo partly drawn)	n	n	2.1	n	n	n
c1ccc(P(c2ccccn2)c2ccccn2)cc1	n	n	n	n	n	n

Screening data (PubChem BioAssay)
